This is an account of results in PubChem BioAssay.

Active and inactive are the calls of the source.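 Rule for the calls, unless noted: active = viability at or below 10% of carrier control in both of two separate runs; inconclusive = viability at or below 10% in only one of the two runs; inactive = the rest.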

The nature of experiment [1]: Her2 expression decrease, cell viability multiplex – SKBR3 breast tumor cells, AlphaScreen, ATP viability, primary screen (AID 461;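 active = Her2 level under about 52% in both replicate screens, with viability over 70% of control, limit read from the data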;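 for Her2 level: lower value means less Her2 protein in the cells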;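 for viability: percent of carrier control wells set as 100% viability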). Particulars: SKBR3 Her2 protein level, 18-24 h, measured here: SKBR3 viability, ATP luminescence, at 10 µM. (Bead proximity is the source of the signal in Alpha formats.)
The target of experiment [2] is Receptor tyrosine-protein kinase erbB-2 (Homo sapiens) (UniProt P04626). The description is as above. The conditions noted are these: 18-24 h, at 10 µM, stronger effect = lower value.
Receptor tyrosine-protein kinase erbB-2 (Homo sapiens), sequence (P04626 whole entry, looked up): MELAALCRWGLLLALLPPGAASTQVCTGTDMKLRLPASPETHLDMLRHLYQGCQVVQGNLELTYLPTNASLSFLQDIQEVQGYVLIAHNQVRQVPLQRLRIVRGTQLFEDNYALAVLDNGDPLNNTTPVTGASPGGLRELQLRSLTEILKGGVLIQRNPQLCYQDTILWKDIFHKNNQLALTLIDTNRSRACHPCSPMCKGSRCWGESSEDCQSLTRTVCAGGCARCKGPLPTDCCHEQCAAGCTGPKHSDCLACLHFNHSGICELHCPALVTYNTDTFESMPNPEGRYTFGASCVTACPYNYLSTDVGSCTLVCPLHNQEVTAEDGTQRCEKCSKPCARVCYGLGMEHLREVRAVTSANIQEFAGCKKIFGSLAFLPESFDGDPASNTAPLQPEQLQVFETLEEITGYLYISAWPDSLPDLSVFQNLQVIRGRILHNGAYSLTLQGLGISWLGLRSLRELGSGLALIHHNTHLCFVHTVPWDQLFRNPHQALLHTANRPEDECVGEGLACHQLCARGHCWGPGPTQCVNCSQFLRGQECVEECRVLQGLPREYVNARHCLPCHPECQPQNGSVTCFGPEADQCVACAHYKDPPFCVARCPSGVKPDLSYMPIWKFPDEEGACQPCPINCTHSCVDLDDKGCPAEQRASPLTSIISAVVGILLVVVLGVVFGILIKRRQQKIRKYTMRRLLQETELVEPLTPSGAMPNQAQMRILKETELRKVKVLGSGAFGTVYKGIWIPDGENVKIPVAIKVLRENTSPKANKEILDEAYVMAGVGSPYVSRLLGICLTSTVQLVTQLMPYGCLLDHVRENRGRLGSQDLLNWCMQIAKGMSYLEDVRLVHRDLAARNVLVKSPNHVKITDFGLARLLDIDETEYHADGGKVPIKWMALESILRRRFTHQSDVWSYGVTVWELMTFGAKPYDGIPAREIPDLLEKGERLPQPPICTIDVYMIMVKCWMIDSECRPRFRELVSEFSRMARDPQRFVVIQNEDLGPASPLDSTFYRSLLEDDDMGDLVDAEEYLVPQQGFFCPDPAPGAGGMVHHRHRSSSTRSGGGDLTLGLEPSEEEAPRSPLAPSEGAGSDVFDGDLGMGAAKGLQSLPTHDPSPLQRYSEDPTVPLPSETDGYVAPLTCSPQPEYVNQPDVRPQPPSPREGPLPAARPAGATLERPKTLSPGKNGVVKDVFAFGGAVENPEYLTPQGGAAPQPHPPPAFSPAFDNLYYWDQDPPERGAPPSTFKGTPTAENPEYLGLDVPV
A short description of experiment [3]: reduced viability of SK-BR-3 breast cancer cells – cell-based, 24 h, human, pilot screen (AID 572).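 Note: compound exposure lasted between 18 and 24 h rather than exactly 24 h; 100% = carrier-treated control wells.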 Particulars: SK-BR-3 viability, CellTiter-Glo luminescence, at 10 µM, stronger effect = lower value.
Experiment [4] can be described thus: HUVEC growth inhibition – cell-based, human, primary screen (AID 575;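 active = viability at or below 30% in both replicate assays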;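 note: 100% = median of untreated cell wells with 0.1% DMSO on each plate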). Particulars: HUVEC proliferation, CellTiter-Glo luminescence, 72 h; at 10 µM; stronger effect = lower value. A digest of the protocol:
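System – primary HUVEC, no more than 12 passages · Medium – Low-serum (2% FBS) EBM, supplemented · Times – 72 h exposure, 37 °C, 5% CO2, 30 min RT equilibration · Measured by – luminescent ATP assay · Read-out – % viability relative to median vehicle-well signal on each plate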

Experiment [5] can be described thus: H69AR cell proliferation blockers – human, duplicate replicates, primary screen (AID 580;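 active = viability at or under a set limit in both replicates, limit being median viability minus 3 SD, cut at about 48% in these data, passing the limit was not always enough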;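 note: 100% = mean luminescence of untreated wells and 0% = no signal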). Particulars: H69AR lung tumor cells viability, ATP luminescence, 72 h; at 10 µM; stronger effect = lower value.
The nature of experiment [6]: MRP1 drug-resistance reversers in H69AR cells – cell-based, doxorubicin co-treatment, pilot screen (AID 601;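 active = viability loss from added drug above about 55%, and viability with drug at most 40%, in both replicates, limit read from the data, passing the limit was not always enough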). The conditions noted are these: CellTiter-Glo, 72 h, at 10 µM; for differential viability (reversal): stronger effect = higher value. A general note: ATP-based viability assays read luminescence as a measure of living cells.
Experiment [7] can be described thus: yeast transport mutant growth inhibition pilot in 384-well plates, post-Golgi transport modulator project (AID 636; in the data active = inhibition above about 31%). The conditions noted are these: absorbance 615 nm, about 18 h, stronger effect = higher value.
Experiment [8] in a line: growth suppression of yeast trafficking mutant, preliminary HTS, modulators of trafficking downstream of Golgi apparatus project, 1536-format plate, OD 615 nm (AID 637; in the data active = inhibition above about 30%). Particulars: yeast transport mutant growth, absorbance 615 nm, 18 h; stronger effect = higher value.
Setting [9] is: H69AR cells + 2 uM doxorubicin, measured here: viability with 2 uM doxorubicin, stronger effect = lower value.
[10] abbreviates: H69AR cells, compound alone cytotoxicity.

A word on the viability: it is a read-out of living cells in per cent, often relative to untreated cells. In general, inhibition refers to the drop in the measured response relative to a control, in per cent. Regarding `Cc1noc(C)c1CSc1nnc(-c2ccncc2)n1-c1cccc(Cl)c1C`, the viability in experiment [1] was 81.5%; in experiment [3] it was 81.5% (inactive); in experiment [4], 81% (inactive); in experiment [5], 88.4% (inactive); in experiment [6] (setting [9]) it was 86%; in experiment [6] (setting [10]) it was 88.4%. In addition, in experiment [2], the Her2 level is 93.5% (inactive). Further, in experiment [6] (H69AR cells + 2 uM doxorubicin), the differential viability (reversal) was 2.37% (inactive). Also, the results for the inhibition in experiment [7] and in experiment [8] were -3.42% (inactive) and -8.25% (inactive), respectively.

Regarding `Cc1nnc(NCCc2ccccc2)n(N)c1=O`, the viability is 107% in experiment [1]; 107% (inactive) in experiment [3]; 120% (inactive) in experiment [4]; 94.1% (inactive) in experiment [5]; 97.8% in experiment [6] (setting [9]); 94.1% in experiment [6] (setting [10]). In addition, in experiment [2], the Her2 level is 104% (inactive). Besides, the differential viability (reversal) in experiment [6] (H69AR cells + 2 uM doxorubicin) is -3.7% (inactive). In addition, the inhibition in experiment [7] was -0.4% (inactive); in experiment [8], -9.03% (inactive).

With `Cc1cc(C)cc(N2CCCn3c2nc2c3c(=O)n(CCN3CCOCC3)c(=O)n2C)c1`, the viability is 101% in experiment [1]; 101% (inactive) in experiment [3]; 97.2% (inactive) in experiment [4]; 83.3% (inactive) in experiment [5]; 83.3% in experiment [6] (setting [9]); 83.3% in experiment [6] (setting [10]). In addition, the Her2 level in experiment [2] was 81% (inactive). The differential viability (reversal) in experiment [6] (H69AR cells + 2 uM doxorubicin) was -0.035% (inactive). For the same compound, the results for the inhibition in experiment [7] and in experiment [8] were -7.2% (inactive) and -3.44% (inactive), respectively.

For `CCCCP(=O)(CCCC)Cc1ccccc1O`, the viability in experiment [1] was 99.5%; in experiment [3], 99.5% (inactive); in experiment [4], 103% (inactive); in experiment [5], 97.1% (inactive); in experiment [6] (setting [9]) it was 89.8%; in experiment [6] (setting [10]), 97.1%. In experiment [2], the Her2 level is 104% (inactive). In experiment [6] (H69AR cells + 2 uM doxorubicin), the differential viability (reversal) is 7.29% (inactive). In addition, the inhibition is -5.32% (inactive) in experiment [7] and -6.07% (inactive) in experiment [8].

Consider `CCC(=O)N1C(=O)CCN(C(C)=O)c2ccccc21`, for which the viability was 86.5% in experiment [1]; 86.5% (inactive) in experiment [3]; 100% (inactive) in experiment [4]; 103% (inactive) in experiment [5]; 104% in experiment [6] (setting [9]); 103% in experiment [6] (setting [10]). Further, the Her2 level in experiment [2] is 106% (inactive). The differential viability (reversal) in experiment [6] (H69AR cells + 2 uM doxorubicin) was -1.28% (inactive). The inhibition is -4.67% (inactive) in experiment [7] and 0.32% (inactive) in experiment [8].

As for `Cc1c(Cl)cnc(NC(=O)COC(=O)C(NC(=O)c2ccco2)C(C)C)c1Cl` (stereo not given), the viability is 86% in experiment [1]; 86% (inactive) in experiment [3]; 92.4% (inactive) in experiment [4]; 83.2% (inactive) in experiment [5]; 72.5% in experiment [6] (setting [9]); 83.2% in experiment [6] (setting [10]). Further, the Her2 level in experiment [2] is 85% (inactive). The differential viability (reversal) in experiment [6] (H69AR cells + 2 uM doxorubicin) is 10.7% (inactive). Also, the inhibition was -1.89% (inactive) in experiment [7] and -4.76% (inactive) in experiment [8].

As to `CC1(CC(=O)O)C(=O)N=C2C=CC=CN21` (stereo not given), the viability in experiment [1] was 93%; in experiment [3], 93% (inactive); in experiment [4], 97.9% (inactive); in experiment [5] it was 89.4% (inactive); in experiment [6] (setting [9]) it was 84.2%; in experiment [6] (setting [10]), 89.4%. Also, in experiment [2], the Her2 level is 87.5% (inactive). The differential viability (reversal) in experiment [6] (H69AR cells + 2 uM doxorubicin) is 5.18% (inactive). The inhibition in experiment [7] was -4.93% (inactive); in experiment [8], 0.16% (inactive).

For `C/C(N)=C(/C#N)C(=O)CSc1nnc(Nc2c(C)cccc2C)s1`, the viability was 108% in experiment [1]; 108% (inactive) in experiment [3]; 93.7% (inactive) in experiment [4]; 103% (inactive) in experiment [5]; 74.6% in experiment [6] (setting [9]); 103% in experiment [6] (setting [10]). Besides, the Her2 level in experiment [2] is 79.5% (inactive). Moreover, the differential viability (reversal) in experiment [6] (H69AR cells + 2 uM doxorubicin) was 28.5% (inactive). In addition, the inhibition in experiment [7] was -2.84% (inactive); in experiment [8], 3.02% (inactive).

For `COc1ccccc1OC(=O)c1ccc2nsnc2c1`, the viability was 110% in experiment [1]; 110% (inactive) in experiment [3]; 91.8% (inactive) in experiment [4]; 100% (inactive) in experiment [5]; 88.4% in experiment [6] (setting [9]); 100% in experiment [6] (setting [10]). Moreover, the Her2 level in experiment [2] is 89% (inactive). Also, the differential viability (reversal) in experiment [6] (H69AR cells + 2 uM doxorubicin) was 11.6% (inactive). In addition, the inhibition was -8.16% (inactive) in experiment [7] and -6.55% (inactive) in experiment [8].

Take `[N-]=[N+]=CC(=O)CC(c1ccccc1)N1C(=O)c2ccccc2C1=O` (stereo not given): the viability in experiment [1] was 93.5%; in experiment [3] it was 93.5% (inactive); in experiment [4], 97.8% (inactive); in experiment [5], 103% (inactive); in experiment [6] (setting [9]), 97%; in experiment [6] (setting [10]), 103%. In addition, in experiment [2], the Her2 level was 106% (inactive). For the same compound, in experiment [6] (H69AR cells + 2 uM doxorubicin), the differential viability (reversal) was 5.81% (inactive). Further, the inhibition is -0.91% (inactive) in experiment [7] and -4.29% (inactive) in experiment [8].

With `O=C(CN1CCCC1)Nc1ccc(NC(=O)Nc2ccccc2)cc1`, the viability was 92.5% in experiment [1]; 92.5% (inactive) in experiment [3]; 75.3% (inactive) in experiment [4]; 95.3% (inactive) in experiment [5]; 94.9% in experiment [6] (setting [9]); 95.3% in experiment [6] (setting [10]). Moreover, the Her2 level in experiment [2] was 110% (inactive). In experiment [6] (H69AR cells + 2 uM doxorubicin), the differential viability (reversal) was 0.39% (inactive). The inhibition in experiment [7] is 0% (inactive); in experiment [8], -6.39% (inactive).

As for `CC(=O)c1cccc(N(CC(=O)N2CCCC2)S(C)(=O)=O)c1`, the viability in experiment [1] was 91.5%; in experiment [3], 91.5% (inactive); in experiment [4] it was 99.3% (inactive); in experiment [5] it was 99.7% (inactive); in experiment [6] (setting [9]), 94.1%; in experiment [6] (setting [10]), 99.7%. Further, the Her2 level in experiment [2] was 93% (inactive). The differential viability (reversal) in experiment [6] (H69AR cells + 2 uM doxorubicin) is 5.66% (inactive). For the same compound, the inhibition in experiment [7] is -6.67% (inactive); in experiment [8], 0.48% (inactive).

For `COc1cccc(Nc2cc(C)nc3ccccc23)c1`, the viability is 77% in experiment [1]; 77% (inactive) in experiment [3]; 85.4% (inactive) in experiment [4]; 74.4% (inactive) in experiment [5]; 75.4% in experiment [6] (setting [9]); 74.4% in experiment [6] (setting [10]). Also, the Her2 level in experiment [2] is 83% (inactive). For the same compound, in experiment [6] (H69AR cells + 2 uM doxorubicin), the differential viability (reversal) was -1.05% (inactive). The inhibition was -4.4% (inactive) in experiment [7] and 1.11% (inactive) in experiment [8].

On to `Cc1cc(Cl)c(S(=O)(=O)NC2CCCCC2)cc1OCC(=O)Nc1nncs1`, for which the viability in experiment [1] was 107%; in experiment [3], 107% (inactive); in experiment [4], 86.5% (inactive); in experiment [5] it was 90.1% (inactive); in experiment [6] (setting [9]), 93.6%; in experiment [6] (setting [10]), 90.1%. Further, the Her2 level in experiment [2] was 88% (inactive). The differential viability (reversal) in experiment [6] (H69AR cells + 2 uM doxorubicin) was -3.42% (inactive). Further, the inhibition in experiment [7] was -4.74% (inactive); in experiment [8], -3.17% (inactive).
